Laboratory results from ChEMBL document CHEMBL5678799 (Biochem J, 2009).
Active and inactive are the calls of the source. The calls are words filed in the database; no cut-off is given here.

Assays:
[1] = molecular target: Serine/threonine-protein kinase Nek6 (Homo sapiens) (UniProt Q9HC98); experiment: Inhibition of recombinant human His6-tagged NEK6 (8 to 313 residues) expressed in baculovirus infected Sf21 cells assessed as remaining activity at 10 uM using FLAKSFGSPNRAYKK as substrate incubated for 30 mins in presence of [gamma-33P]ATP by filter binding method relative to control
Method in brief: (§1)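 Run robotically for 30 min at 21 °C under linear conditions. Compound at 1 or 10 µM. Percentage activity remaining versus control without compound, triplicate mean ± S.D.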

[2] = molecular target: Mitogen-activated protein kinase 13 (Homo sapiens) (UniProt O15264); experiment: Inhibition of recombinant human GST-tagged P38delta (1 to 365 residues) expressed in Escherichia coli assessed as remaining activity at 10 uM using MBP as substrate incubated for 30 mins in presence of [gamma-33P]ATP by filter binding method relative to control
Method in brief: (§2)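 Kinase panel run robotically at 21 °C for 30 min, linear in time and enzyme. […] Compound tested at 1 or 10 µM. Activity given as percentage of incubations without compound, mean of triplicates ± S.D.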

[3] = molecular target: Phosphorylase b kinase gamma catalytic chain, skeletal muscle/heart isoform (Homo sapiens) (UniProt Q16816); experiment: Inhibition of recombinant human N-terminal GST-tagged PHKgamma1 (2 to 297 residues) expressed in Escherichia coli assessed as remaining activity at 1 uM using phosphorylase b peptide as substrate incubated for 30 mins in presence of [gamma-33P]ATP by filter binding method relative to control
Method in brief: (§3)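 Incubation was 30 min at room temperature (21 °C) under conditions linear with time and enzyme amount. Activity is reported as percent of control lacking compound, triplicate mean ± S.D.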

[4] = molecular target: T1, mTORC2 (Homo sapiens) (UniProt P42345+Q6R327+Q9BVC4+Q9BPZ7); conditions: HEK293, dose 30-1000 nM, time 30.0 min
[5] = molecular target: AMPK alpha1/beta2/gamma1 (Homo sapiens) (UniProt O43741+P54619+Q13131); experiment: Inhibition of recombinant N-terminal His6-tagged human AMPKalpha1 (11 to 559 residues)/AMPKbeta2 (1 to 272 residues)/AMPKgamma1 (1 to 331 residues) expressed in baculovirus infected Sf21 cells assessed as remaining activity at 10 uM using SAMS as substrate incubated for 30 mins in presence of [gamma-33P]ATP by filter binding method relative to control; method in brief: as §1
[6] = molecular target: MAP/microtubule affinity-regulating kinase 3 (Homo sapiens) (UniProt P27448); experiment: Inhibition of recombinant human N-terminal His6-tagged MARK3 (2 to 729 residues) expressed in baculovirus infected Sf21 cells assessed as remaining activity at 1 uM using CHKtide as substrate incubated for 30 mins in presence of [gamma-33P]ATP by filter binding method relative to control
[7] = molecular target: T1, mTORC2 (Homo sapiens); conditions: HEK293, dose 100-1000 nM, time 12-48 hrs
[8] = test system: MEF; experiment: Inhibition of mTORC2 in MEF cells assessed as reduction in NDRG1 phosphorylation incubated ay 1 uM for 30 mins by immunoblot analysis; type: cell-based; conditions: Mus musculus
Method in brief: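 Cells (MEFs, wild-type or knockout, or HeLa) kept in 10% serum, then exposed 30 min to inhibitor or vehicle at the stated level. Washed twice in ice-cold PBS and lysed in Tris lysis buffer with CHAPS, phosphatase and protease inhibitors. Lysates cleared at 18000 g and immunoblotted with phospho-specific antibodies and ECL detection. Blots are representative of three experiments.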

[9] = molecular target: Ephrin type-B receptor 3 (Homo sapiens) (UniProt P54753); experiment: Inhibition of recombinant human N-terminal His6-tagged EPHB3 (561 to 998 residues) expressed in Escherichia coli assessed as remaining activity at 1 uM using Poly(Glu, Tyr) as substrate incubated for 30 mins in presence of [gamma-33P]ATP by filter binding method relative to control
Method in brief: (§4)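 Panel assays were run for 30 min at 21 °C, within the linear range for time and enzyme. […] Results are percent activity remaining relative to compound-free control, averaged from triplicate ± S.D.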

[10] = molecular target: Casein kinase I isoform delta (Homo sapiens) (UniProt P48730); experiment: Inhibition of recombinant human N-terminal GST-tagged CK1delta (1 to 415 residues) expressed in Escherichia coli assessed as remaining activity at 10 uM using RRKDLHDDEEDEAMSITA as substrate incubated for 30 mins in presence of [gamma-33P]ATP by filter binding method relative to control
Method in brief: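 Robotic radiometric panel assay, 30 min at room temperature (21 °C), with 10 mM magnesium acetate. […] Compound at 1 or 10 µM. Residual activity expressed relative to compound-free control; triplicate average ± S.D.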

[11] = molecular target: Dual specificity mitogen-activated protein kinase kinase 1 (Homo sapiens) (UniProt Q02750); experiment: Inhibition of recombinant human MKK1 (2 to 393 residues) expressed in Escherichia coli assessed as remaining activity at 1 uM using MBP as substrate incubated for 30 mins in presence of [gamma-33P]ATP by filter binding method relative to control; method in brief: as §2
[12] = molecular target: Fibroblast growth factor receptor 1 (Homo sapiens) (UniProt P11362); experiment: Inhibition of recombinant human N-terminal His6-tagged FGFR1 (400 to 820 residues) expressed in baculovirus infected Sf21 cells assessed as remaining activity at 10 uM using Poly(Glu,Tyr) as substrate incubated for 30 mins in presence of [gamma-33P]ATP by filter binding method relative to control; method in brief: as §4
[13] = molecular target: Homeodomain-interacting protein kinase 2 (Homo sapiens) (UniProt Q9H2X6); experiment: Inhibition of recombinant human N-terminal GST-tagged HIPK2 (165 to 564 residues) expressed in Escherichia coli assessed as remaining activity at 1 uM using MBP as substrate incubated for 30 mins in presence of [gamma-33P]ATP by filter binding method relative to control
Method in brief: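 Radiometric kinase panel run robotically at room temperature (21 °C) for 30 min, linear in time and enzyme. […] Activity is expressed as percent of control without compound, from triplicate determinations ± S.D.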

[14] = molecular target: Phosphorylase b kinase gamma catalytic chain, skeletal muscle/heart isoform (Homo sapiens) (UniProt Q16816); experiment: Inhibition of recombinant human N-terminal GST-tagged PHKgamma1 (2 to 297 residues) expressed in Escherichia coli assessed as remaining activity at 10 uM using phosphorylase b peptide as substrate incubated for 30 mins in presence of [gamma-33P]ATP by filter binding method relative to control; method in brief: as §3
[15] = test system: MEF; experiment: Induction of cell cycle arrest in MEF cells assessed as accumulation at G2 phase at 3 uM incubated for 1 to 3 days by propidium iodide staining based flow cytometric analysis (reference value: 15.4 +/- 2.04%); type: toxicity; conditions: mouse, time 1-3 day
[16] = molecular target: cAMP-dependent protein kinase catalytic subunit alpha (Homo sapiens) (UniProt P17612); experiment: Inhibition of recombinant human N-terminal GST-tagged PKAalpha (2 to 351 residues) expressed in Escherichia coli assessed as remaining activity at 1 uM using Kemptide as substrate incubated for 30 mins in presence of [gamma-33P]ATP by filter binding method relative to control; method in brief: as §4
[17] = molecular target: T1, mTORC2 (Homo sapiens); conditions: HEK293, dose 100-1000 nM, time 20.0 min

Sequence of Phosphorylase b kinase gamma catalytic chain, skeletal muscle/heart isoform (Homo sapiens) (Q16816 whole entry, looked up, the tested form may be a part, canonical isoform): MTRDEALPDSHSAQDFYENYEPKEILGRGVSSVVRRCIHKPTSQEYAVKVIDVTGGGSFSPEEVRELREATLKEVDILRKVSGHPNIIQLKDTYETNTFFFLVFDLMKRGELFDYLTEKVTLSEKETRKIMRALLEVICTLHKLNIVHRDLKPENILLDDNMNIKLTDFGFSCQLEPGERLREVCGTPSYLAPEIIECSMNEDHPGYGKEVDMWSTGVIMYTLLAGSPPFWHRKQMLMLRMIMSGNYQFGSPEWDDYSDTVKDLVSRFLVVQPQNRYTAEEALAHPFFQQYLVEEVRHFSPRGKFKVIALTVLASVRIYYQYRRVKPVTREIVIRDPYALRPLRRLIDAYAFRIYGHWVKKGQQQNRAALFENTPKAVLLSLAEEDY
Sequence of Casein kinase I isoform delta (Homo sapiens) (P48730 whole entry, looked up, the tested form may be a part, canonical isoform): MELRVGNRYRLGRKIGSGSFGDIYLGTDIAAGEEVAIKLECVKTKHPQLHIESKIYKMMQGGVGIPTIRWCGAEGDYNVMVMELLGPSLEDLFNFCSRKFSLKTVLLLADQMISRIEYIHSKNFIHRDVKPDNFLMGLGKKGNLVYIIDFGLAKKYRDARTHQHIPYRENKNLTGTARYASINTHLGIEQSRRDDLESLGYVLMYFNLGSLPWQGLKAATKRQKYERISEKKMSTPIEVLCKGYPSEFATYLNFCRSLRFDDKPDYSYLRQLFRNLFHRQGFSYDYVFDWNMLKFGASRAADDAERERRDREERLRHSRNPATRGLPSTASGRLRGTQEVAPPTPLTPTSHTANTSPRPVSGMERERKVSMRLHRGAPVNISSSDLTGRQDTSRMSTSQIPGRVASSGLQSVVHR
Sequence of Fibroblast growth factor receptor 1 (Homo sapiens) (P11362 22-822 limits assumed): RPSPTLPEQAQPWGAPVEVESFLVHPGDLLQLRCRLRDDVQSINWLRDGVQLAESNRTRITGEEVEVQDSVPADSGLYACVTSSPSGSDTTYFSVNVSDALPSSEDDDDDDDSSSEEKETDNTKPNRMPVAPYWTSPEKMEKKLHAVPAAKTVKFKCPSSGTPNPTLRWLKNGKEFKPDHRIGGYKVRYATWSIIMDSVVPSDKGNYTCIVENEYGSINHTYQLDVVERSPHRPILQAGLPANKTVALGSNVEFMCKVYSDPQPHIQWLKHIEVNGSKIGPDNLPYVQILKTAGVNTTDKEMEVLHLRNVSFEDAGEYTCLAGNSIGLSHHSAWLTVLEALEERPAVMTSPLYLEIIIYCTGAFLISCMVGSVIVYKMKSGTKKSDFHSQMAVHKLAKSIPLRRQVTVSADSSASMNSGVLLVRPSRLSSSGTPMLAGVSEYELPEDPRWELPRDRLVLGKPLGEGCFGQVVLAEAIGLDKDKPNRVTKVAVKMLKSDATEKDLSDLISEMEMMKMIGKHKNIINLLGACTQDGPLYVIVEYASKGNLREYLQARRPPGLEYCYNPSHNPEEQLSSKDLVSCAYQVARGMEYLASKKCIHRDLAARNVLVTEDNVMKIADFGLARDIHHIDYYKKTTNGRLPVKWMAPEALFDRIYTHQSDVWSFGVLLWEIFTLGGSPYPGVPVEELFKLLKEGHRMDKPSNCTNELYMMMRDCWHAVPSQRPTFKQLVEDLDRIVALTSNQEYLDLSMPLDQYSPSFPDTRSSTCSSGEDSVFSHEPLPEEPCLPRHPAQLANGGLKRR
Sequence of Serine/threonine-protein kinase Nek6 (Homo sapiens) (Q9HC98 whole entry, the tested form may be a part): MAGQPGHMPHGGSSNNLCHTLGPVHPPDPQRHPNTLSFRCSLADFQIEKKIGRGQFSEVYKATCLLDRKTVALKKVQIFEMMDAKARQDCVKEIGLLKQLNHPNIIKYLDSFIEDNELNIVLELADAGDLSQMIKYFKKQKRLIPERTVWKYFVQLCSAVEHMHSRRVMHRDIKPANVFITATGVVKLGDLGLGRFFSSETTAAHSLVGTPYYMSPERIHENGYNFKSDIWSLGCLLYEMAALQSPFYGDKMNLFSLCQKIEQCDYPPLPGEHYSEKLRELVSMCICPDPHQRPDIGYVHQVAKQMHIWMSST
Sequence of MAP/microtubule affinity-regulating kinase 3 (Homo sapiens) (P27448 whole entry, looked up, the tested form may be a part): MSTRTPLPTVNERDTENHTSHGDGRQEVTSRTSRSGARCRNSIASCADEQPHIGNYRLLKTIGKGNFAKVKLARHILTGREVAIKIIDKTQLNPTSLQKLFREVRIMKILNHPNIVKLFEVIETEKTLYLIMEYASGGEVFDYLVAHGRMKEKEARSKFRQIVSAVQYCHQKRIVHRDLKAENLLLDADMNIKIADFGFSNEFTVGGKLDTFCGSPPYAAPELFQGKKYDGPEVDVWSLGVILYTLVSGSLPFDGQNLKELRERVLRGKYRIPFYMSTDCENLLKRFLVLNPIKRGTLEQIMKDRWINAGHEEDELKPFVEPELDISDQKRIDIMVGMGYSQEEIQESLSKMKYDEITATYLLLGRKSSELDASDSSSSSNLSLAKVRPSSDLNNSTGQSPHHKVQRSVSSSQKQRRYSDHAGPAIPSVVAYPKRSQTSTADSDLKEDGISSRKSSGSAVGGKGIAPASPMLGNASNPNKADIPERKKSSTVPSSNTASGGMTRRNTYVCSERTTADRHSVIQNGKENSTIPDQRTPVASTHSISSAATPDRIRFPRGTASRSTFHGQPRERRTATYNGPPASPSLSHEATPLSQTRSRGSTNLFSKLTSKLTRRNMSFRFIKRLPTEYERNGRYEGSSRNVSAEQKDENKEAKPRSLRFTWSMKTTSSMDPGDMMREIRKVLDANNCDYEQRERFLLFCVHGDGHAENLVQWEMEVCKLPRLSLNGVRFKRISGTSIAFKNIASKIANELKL
Sequence of Ephrin type-B receptor 3 (Homo sapiens) (P54753 whole entry, the tested form may be a part): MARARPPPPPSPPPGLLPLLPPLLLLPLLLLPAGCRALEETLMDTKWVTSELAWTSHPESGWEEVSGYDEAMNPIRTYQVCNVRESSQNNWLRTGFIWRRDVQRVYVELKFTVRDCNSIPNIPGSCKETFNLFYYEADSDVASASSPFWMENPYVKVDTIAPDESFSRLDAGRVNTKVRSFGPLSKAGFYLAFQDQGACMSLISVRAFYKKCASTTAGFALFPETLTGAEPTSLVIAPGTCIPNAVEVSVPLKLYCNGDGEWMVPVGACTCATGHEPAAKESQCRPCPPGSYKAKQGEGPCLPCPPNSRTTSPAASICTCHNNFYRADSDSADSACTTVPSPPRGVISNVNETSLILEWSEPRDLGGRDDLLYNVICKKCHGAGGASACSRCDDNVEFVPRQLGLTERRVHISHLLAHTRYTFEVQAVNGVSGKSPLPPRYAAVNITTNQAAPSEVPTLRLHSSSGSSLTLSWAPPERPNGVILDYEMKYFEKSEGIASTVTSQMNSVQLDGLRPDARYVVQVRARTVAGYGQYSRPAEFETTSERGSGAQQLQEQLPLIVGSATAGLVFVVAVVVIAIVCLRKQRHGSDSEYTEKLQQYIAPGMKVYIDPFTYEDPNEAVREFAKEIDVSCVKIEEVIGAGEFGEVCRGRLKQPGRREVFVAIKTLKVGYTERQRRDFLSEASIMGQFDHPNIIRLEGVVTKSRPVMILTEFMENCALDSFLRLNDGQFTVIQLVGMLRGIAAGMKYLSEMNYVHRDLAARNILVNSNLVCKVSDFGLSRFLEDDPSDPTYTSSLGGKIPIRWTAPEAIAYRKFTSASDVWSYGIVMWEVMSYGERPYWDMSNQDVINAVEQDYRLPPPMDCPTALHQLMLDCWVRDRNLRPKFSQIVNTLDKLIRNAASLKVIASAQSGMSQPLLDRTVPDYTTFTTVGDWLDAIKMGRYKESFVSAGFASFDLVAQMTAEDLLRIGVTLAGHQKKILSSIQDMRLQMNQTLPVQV
Sequence of AMPK alpha1/beta2/gamma1 (Homo sapiens) (O43741 whole entry, looked up, the tested form may be a part): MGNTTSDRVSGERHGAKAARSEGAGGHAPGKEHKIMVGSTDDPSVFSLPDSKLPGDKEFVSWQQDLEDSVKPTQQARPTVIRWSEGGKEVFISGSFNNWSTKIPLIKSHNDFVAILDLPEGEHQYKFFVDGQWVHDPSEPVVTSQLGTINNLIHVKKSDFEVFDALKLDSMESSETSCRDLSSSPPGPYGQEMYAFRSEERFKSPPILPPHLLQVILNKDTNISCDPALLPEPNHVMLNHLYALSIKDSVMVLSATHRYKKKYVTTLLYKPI
Sequence of AMPK alpha1/beta2/gamma1 (Homo sapiens) (P54619 whole entry, looked up, the tested form may be a part): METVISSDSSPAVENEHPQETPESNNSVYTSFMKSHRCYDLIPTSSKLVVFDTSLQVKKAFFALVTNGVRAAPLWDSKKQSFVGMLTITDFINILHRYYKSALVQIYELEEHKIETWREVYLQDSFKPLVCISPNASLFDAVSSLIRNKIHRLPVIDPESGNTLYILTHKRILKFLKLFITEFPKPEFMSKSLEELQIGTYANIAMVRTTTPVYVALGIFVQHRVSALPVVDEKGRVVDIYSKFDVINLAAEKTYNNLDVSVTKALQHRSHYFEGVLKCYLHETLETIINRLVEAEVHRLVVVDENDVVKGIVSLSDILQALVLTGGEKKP
Sequence of AMPK alpha1/beta2/gamma1 (Homo sapiens) (Q13131 whole entry, looked up, the tested form may be a part): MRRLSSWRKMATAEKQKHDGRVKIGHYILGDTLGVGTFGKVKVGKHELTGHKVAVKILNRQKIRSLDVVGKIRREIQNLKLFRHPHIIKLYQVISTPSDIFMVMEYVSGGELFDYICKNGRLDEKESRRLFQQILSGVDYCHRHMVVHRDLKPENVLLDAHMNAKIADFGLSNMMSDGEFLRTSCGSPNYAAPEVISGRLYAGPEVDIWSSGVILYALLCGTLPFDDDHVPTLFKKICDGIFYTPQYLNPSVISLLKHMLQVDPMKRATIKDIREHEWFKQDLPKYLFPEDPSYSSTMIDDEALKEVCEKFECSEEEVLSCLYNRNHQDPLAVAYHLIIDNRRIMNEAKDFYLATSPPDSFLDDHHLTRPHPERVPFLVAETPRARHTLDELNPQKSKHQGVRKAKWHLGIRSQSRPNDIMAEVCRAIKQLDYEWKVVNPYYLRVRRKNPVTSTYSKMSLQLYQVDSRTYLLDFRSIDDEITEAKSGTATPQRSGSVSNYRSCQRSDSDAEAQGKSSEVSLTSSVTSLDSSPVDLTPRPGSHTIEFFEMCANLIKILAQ

COc1ccc(-c2ccc3c(N4CCOCC4)nc(N4C[C@@H](C)O[C@@H](C)C4)nc3n2)cc1CO [Ku-0063794] gave an Activity [1] of 83%, an Activity [2] of 87% and an Activity [3] of 89%. The inhibition [4] was “Dose-Dependent Effect”, the Activity [5] was 106% and the Activity [6] was 93%. The inhibition [7] was “Active”, the inhibition [8] was “Active” and the Activity [9] was 100%. For the same compound, the Activity [10] was 109%, the Activity [11] was 96% and the Activity [12] was 87%. For the same compound, the Activity [13] was 89%, the Activity [14] was 116% and the Activity [15] was 9.4%. The Activity [16] was 115% and the inhibition [17] was “Active”.
